# PP1 counter – counter-screen for PP5 inhibitors: inhibitors of human PP1-alpha; purified PP1alpha, OMFP fluorescence; inhibition, % at 6.7 µM; hit rate 0.9% among 320,000; AID 2235;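 active = inhibition above the mean inhibition of all tested compounds plus 3 SD, computed separately for each screening campaign, cut at about 15% in these data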
# UBC13 inh – inhibitors of human UBC13 polyubiquitin chain formation. P61088. TR-FRET. inhibition, % at 20 µM. hit rate 0.47% among 330,000. AID 485273; in the data active = inhibition above about 45%, passing the limit was not always enough; inconclusive = no clear call, values can overlap the other calls
# T cruzi inh – blocks replication of Trypanosoma cruzi. T. cruzi beta-gal in NIH3T3, luminescence, 90 h. inhibition, % (test concentration not listed). hit rate 1.4% among 300,000. AID 1885;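 active = mean inhibition across valid replicates above about 55%, limit read from the data; inconclusive = mean below that limit but half or more replicates reach it; inactive = mean below it, under half of replicates reach it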;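 also: signal also drops with host cell toxicity which is not excluded here; higher percent means less beta-gal luminescence so fewer parasites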
#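 Assay system: NIH/3T3 host cells with β-galactosidase reporter T. cruzi; input: 5,000 host fibroblasts per well; compound: single 50 nL compound addition per well in DMSO; timing: ≥90 h infection period, 3 h prior cell attachment; measured by: GalScreen β-gal luminescence, detergent lysis, 60 min; evaluation: percent inhibition of parasite-derived β-gal signal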
# pCIP destab – compounds decreasing mouse p/CIP protein stability. hit rate 0.01% among 290,000. decrease of EGFP signal, % at 10 µM. F442A p/CIP-EGFP cells, EGFP fluorescence, 16 h. Q05BA5;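 active = EGFP signal decrease of at least 30% at 10 µM or well 3 SD below plate mean, unless failing retest; inactive = the rest, including hits failing retest or dose response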
# AI-2 QS mod – Vibrio harveyi AI-2 quorum sensing modulation; Vibrio harveyi JMH597 AI-2 luminescence/OD600 ratio, 9 h; stronger effect = lower value; strain lacks LuxN and CqsS sensors; 0 = neutral-control median; hit rate 0.4% among 300,000; activity change, % at 7.5 µM; in the data active = activity change below about -75%, passing the limit was not always enough; inconclusive = no clear call, values can overlap the other calls;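 also: luminescence divided by OD600 gain over 9 h not by final OD600 alone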
# Casp3 counter – counter-screen for UBC13 inhibitors: human caspase-3 inhibition; shares compounds with UBC13 inh; Recombinant caspase-3, Caspase-Glo 3/7 luminescence, 60 min; inhibition, % at 20 µM; hit rate 4% among 1,400; AID 488856;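 active = mean inhibition across replicates above about 26%, limit read from the data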
# UBC13 confirm – human UBC13 polyubiquitin inhibition, confirmed; shares compounds with UBC13 inh; UBC13 polyubiquitination, TR-FRET, biochemical; inhibition, % at 10 µM; hit rate 68% among 1,400; in the data active = inhibition above about 45%; inconclusive = no clear call, values can overlap the other calls
# A number is an active result; n = inactive; u = inconclusive; x = not tested or not shown; ! = not confirmed by another sample. In the library only some 2.8% were active in any assay of this set; here they are far more common.
SMILES,PP1 counter,UBC13 inh,T cruzi inh,pCIP destab,AI-2 QS mod,Casp3 counter,UBC13 confirm
COc1ccc(CC(=O)NC2CCS(=O)(=O)C2)cc1 (stereo unspecified),n,n,n,x,n,x,x
CCN(Cc1ccccc1)S(=O)(=O)c1ccc(C(=O)N(CCCN(C)C)c2nc3cc(C)cc(C)c3s2)cc1,16,74,n,x,n,n,109
NC1=NC[C@@H](Cc2ccc(O)cc2)N1CCc1cc(C(F)(F)F)cc(C(F)(F)F)c1,n,64,n,n,n,n,n
NC(=O)c1ccc(NC(=O)CSc2nnc(-c3ccncc3)n2Cc2ccco2)cc1,n,n,n,n,n,x,x
O=C(C[n+]1cccc(CNC(=O)c2ccc(OC(F)F)cc2)c1)Nc1ccc(SC(F)F)cc1,n,55,n,n,n,n,102
O=C(CCCCCN1C(=O)c2cccc3cccc(c23)C1=O)NCCO,n,46.6,n,n,n,n,n
Cc1ccn(S(=O)(=O)c2ccc(N3CCCC3=O)cc2)n1,n,n,n,n,n,x,x
Cc1ccccc1S(=O)(=O)Nc1ncnc2ccccc12,n,n,n,n,n,x,x
CCC[C@@H](CN1CCC[C@H]1CN1C(N)=NC[C@H]1CC(C)C)N1C[C@@H](Cc2ccccc2)N(CCc2ccc(Cl)c(Cl)c2)C1=N,x,82,x,x,x,n,89
Cc1ccc(C)c2[nH]c(=O)c(CN(Cc3ccco3)C(=O)Nc3ccccc3)cc12,n,n,n,n,n,x,x
COc1ccc(CCC(=O)NNC(=O)Nc2ccc(C(C)=O)cc2)cc1,n,n,n,n,n,x,x
COc1cc(C)nc(NCc2ccccc2)n1,n,n,n,n,n,x,x
C=CCc1cc(Cl)ccc1OCCn1ccnc1,n,n,n,n,n,x,x
CC(C)(C)c1ccc(C(=O)NNC(=S)NC(=O)c2cccnc2)cc1,n,n,n,n,u,x,x
CCn1c(=O)cc(SCC(=O)NCCCN2CCN(c3ccccc3F)CC2)c2ccccc21,n,58.2,n,n,n,n,u
Cc1ccc(-c2csc(N3CCN(c4cc5c(cc4Cl)nc(C)n5CCN4CCCCC4)CC3)n2)cc1,n,46.0,n,n,n,n,n
Cn1c2ccc(F)cc2c2nc3ccccc3nc21,n,50.7,n,n,n,n,n
Cc1c(CCOC(=O)CC23CC4CC(CC(C4)C2)C3)sc[n+]1CC(=O)c1ccc(Br)cc1,n,47.1,n,n,n,n,68.8
Cc1cc(C)c2sc(N(CCCN(C)C)C(=O)c3ccc(S(=O)(=O)N(C)Cc4ccccc4)cc3)nc2c1,n,96,n,x,n,n,115
CCCCN(CC)S(=O)(=O)c1ccc(C(=O)N(CCCN(C)C)c2nc3cc(C)cc(C)c3s2)cc1,n,80,67,n,n,n,102
Cc1ccnc(NCc2c(O)ccc3ccccc23)c1,n,54,n,n,n,n,76
CCN(CC)CCNC(=O)c1c(C)n(-c2ccccc2)c2cc(Br)c(OC)cc12,n,52,n,n,n,n,79
FC(F)(F)c1cc(CO[C@@H]2CCCN[C@@H]2c2ccccc2)cc(C(F)(F)F)c1,n,58.2,x,x,x,n,55.2
COc1cc(-c2nc3ccc(N4CCN(C)CC4)cc3[nH]2)cc(OC)c1OC,n,45.4,n,n,n,n,n
CC(=O)Nc1nc(S(=O)(=O)c2ccc(C)cc2)c(Cl)s1,n,n,n,n,n,x,x
SMILES,PP1 counter,UBC13 inh,T cruzi inh,pCIP destab,AI-2 QS mod,Casp3 counter,UBC13 confirm
S=C(Nc1ccccc1)N1CCN(C(=S)c2ccccc2)CC1,n,n,n,n,n,x,x
COc1ccc(NC(C)=O)c(C)c1,n,n,n,n,n,x,x
FC(F)(F)c1cc(CCN2CCNC[C@@H]2c2ccccc2)cc(C(F)(F)F)c1,x,66,x,x,x,n,62
Oc1cccc(/C=C/c2ccc3cccc(O)c3n2)c1,n,n,n,n,n,x,x
Cc1ccc(CNC(=O)C2CC3Cn4c(nc5cc(Cl)c(Cl)cc54)C3N2C)o1 (stereo unspecified),n,n,n,n,n,x,x
CCN1CCN(Cc2ccc(NC(=O)c3cc(NC(=O)c4nccnc4N)cc(OC)c3)cc2C(F)(F)F)CC1,n,n,n,n,n,x,x
Cn1c2ccc(Cl)cc2c2nc3ccccc3nc21,n,48.7,n,n,n,n,n
C=C[C@](C)(CC[C@@]1(C)C(C)CC(OC2OC(C)C(OC3OC(COC(C)=O)C(O)C(O)C3O)C(O)C2O)[C@@]2(C)C(C)=CCCC12)OC1OC(C)C(O[C@@H]2O[C@@H](C)C(O)C(O)[C@H]2O)C(O)C1O (stereo partly specified),x,54,x,x,x,n,58
COc1cccc(NC(=O)CSc2nc3ccccc3c(=O)n2Cc2cccs2)c1,n,60.6,n,n,n,n,57.6
CCOC(=O)C1(C)NC(c2cccs2)C2C(=O)N(c3ccc(OC)cc3)C(=O)C21 (stereo unspecified),n,n,n,n,n,x,x
Oc1cc2c(cc1C(c1ccc(Br)cc1)N1CCCC1)OCO2 (stereo unspecified),x,n,x,n,x,x,x
NC(=O)c1c(NC(=O)C(=O)NCCCN2CCOCC2)sc2c1CCCC2,n,52,n,n,n,n,73
CN1CCN(c2ccc(Cl)cc2NC(=O)CN2C(=O)NC(C)(c3ccccc3)C2=O)CC1 (stereo unspecified),n,n,n,x,n,x,x
OC(COc1ccccc1)CN1CCCC1 (stereo unspecified),n,n,n,n,n,x,x
C#CCOCCOCCOCCNc1nc(N2CCN(C(=O)[C@H](CCCCN)n3cc([C@@H](N)CC(C)C)nn3)CC2)nc(N2CCN(C(=O)[C@H](CCCCN)n3cc([C@@H](N)CC(C)C)nn3)CC2)n1,n,77.2,n,n,n,n,84.1
O=C(CNCc1cccnc1)Nc1cc(C(F)(F)F)ccc1N1CCOCC1,n,n,n,n,n,x,x
O=C(C[n+]1cccc(CNC(=O)c2ccc(OC(F)F)cc2)c1)Nc1ccccc1Cl,n,n,n,n,n,x,x
C[C@]12CCC3C(CC[C@H]4CCCC[C@]34C)C1CC[C@@]2(O)CNCCO (stereo partly specified),x,63.5,n,n,n,n,n
CCCCCCCCNC(C)C(O)c1ccc(SC(C)C)cc1 (stereo unspecified),n,71.1,u,n,n,n,74.9
C[C@@H]1O[C@@H](O[C@H]2[C@H](Oc3cc(O)c4c(c3)O[C@H](c3ccc(O)cc3)CC4=O)O[C@H](CO)[C@@H](O)[C@@H]2O)[C@H](O)[C@H](O)[C@H]1O,n,95,n,n,n,n,98
CCOC(=O)C1=C(COCCN)NC(C)=C(C(=O)OC)C1c1ccccc1Cl (stereo unspecified),n,61!,n,x,n,n,n
CCC(=O)NC(=S)NNC(=O)c1ccc(OC)cc1,n,81.4,n,n,n,n,85.5

# Bioassay records as filed in PubChem.
